ChEMBL document CHEMBL1268870 (J Med Chem, 2010)
Calls of active or inactive are those of the source. The rule behind the calls is not given here.

What was measured:
Xenopus laevis = assay: Anesthetic potency in Xenopus laevis; assay type: functional, organism-based
[1] = target: T1, GABA-A receptor; alpha-1/beta-2/gamma-2 (Homo sapiens) (UniProt P14867+P47870+P18507); assay: Agonist activity at human GABA-A alpha-1-beta-2-gamma-2 receptor expressed in Xenopus laevis assessed as increase in channel current at 10 uM by electrophysiology relative to control; assay type: functional
[2] = target: T2, 5-hydroxytryptamine receptor 3A (Homo sapiens) (UniProt P46098); assay: Inhibition of 5HT3A receptor expressed in Xenopus oocyte at 9 uM
T2 sequence (whole entry): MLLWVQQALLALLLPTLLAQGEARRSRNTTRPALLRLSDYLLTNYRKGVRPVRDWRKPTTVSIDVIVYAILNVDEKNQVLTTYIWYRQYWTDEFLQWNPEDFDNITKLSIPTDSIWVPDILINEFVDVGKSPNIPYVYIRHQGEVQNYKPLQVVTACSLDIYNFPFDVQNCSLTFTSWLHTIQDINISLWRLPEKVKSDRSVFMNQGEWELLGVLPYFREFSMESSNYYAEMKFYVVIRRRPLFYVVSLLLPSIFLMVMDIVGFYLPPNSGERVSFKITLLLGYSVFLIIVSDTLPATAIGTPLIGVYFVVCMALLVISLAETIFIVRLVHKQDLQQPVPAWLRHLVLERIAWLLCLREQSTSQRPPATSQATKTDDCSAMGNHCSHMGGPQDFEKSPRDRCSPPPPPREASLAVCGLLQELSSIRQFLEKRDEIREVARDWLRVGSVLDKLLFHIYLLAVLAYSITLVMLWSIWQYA
Procedure, shortened: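 Oocytes injected with ~50 ng human 5-HT3A cRNA. Two-electrode voltage clamp at −50 mV, room temperature, ND96. Compound was pre-applied for 30 s, then co-applied with 100 μM 5-HT for 30 s. Peak current was expressed as a percentage of the mean of the flanking 100 μM 5-HT control currents. Fixed compound concentration of 9 μM.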

[3] = Inhibition of Torpedo nAChR expressed in Xenopus oocyte assessed as inhibition of ACh-induced channel current
[4] = target: T1, GABA-A receptor; alpha-1/beta-2/gamma-2 (Homo sapiens); assay: Allosteric modulation of human GABAA alpha-1-beta-2-gamma-2 receptor expressed in Xenopus laevis assessed as enhancement of [3H]flunitrazepam binding up to 10 uM
[5] = target: T2, 5-hydroxytryptamine receptor 3A (Homo sapiens); assay: Displacement of [3H]GR65630 from 5HT3A receptor expressed in Xenopus oocyte
Homo sapiens = organism: Homo sapiens; assay: Agonist activity at human GABA-A alpha-1-beta-2-gamma-2 receptor expressed in Xenopus laevis assessed as increase in channel current at saturated concentration by electrophysiology relative to control; assay type: functional
[6] = target: T1, GABA-A receptor; alpha-1/beta-2/gamma-2 (Homo sapiens); assay: Allosteric modulation of human GABAA alpha-1-beta-2-gamma-2 receptor expressed in Xenopus laevis assessed as enhancement of [3H]mucimol binding up to 10 uM
[7] = target: T2, 5-hydroxytryptamine receptor 3A (Homo sapiens); assay: Inhibition of 5HT3A receptor expressed in Xenopus oocyte at 20 uM
Torpedo = assay: Binding affinity to Torpedo nAChR assessed as photoincorporation in to membrane; assay type: cell membranes; details: tested as the 3H-labelled form
Procedure, shortened: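 Torpedo californica nAChR-rich membranes at 2 mg/mL in Torpedo saline pH 7.0 with 1 mM oxidized glutathione. Incubated 40 min at room temperature with 0.3 μM tritiated probe, ± carbamylcholine, proadifen, tetracaine or PCP, then irradiated at 365 nm for 30 min on ice. Subunits separated by SDS-PAGE. Incorporation measured by fluorography and by scintillation counting of excised bands (two parallel labelings).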

[8] = target: T1, GABA-A receptor; alpha-1/beta-2/gamma-2 (Homo sapiens); assay: Agonist activity at human GABA-A alpha-1-beta-2-gamma-2 receptor expressed in Xenopus laevis assessed as increase in channel current at 5 uM by electrophysiology relative to control; assay type: functional
[9] = target: T1, GABA-A receptor; alpha-1/beta-2/gamma-2 (Homo sapiens); assay: Agonist activity at human GABAA alpha-1-beta-2-gamma-2 mutant receptor expressed in Xenopus laevis assessed as increase in channel current at 5 uM by electrophysiology relative to control; assay type: functional
Procedure, shortened: (§1)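 Oocytes expressing human α1β2(M286W)γ2L GABA-A receptor. Two-electrode voltage clamp at −50 mV, room temperature, ND96 pH 7.5. […] Applications lasted 15–20 s with ~3 min washes.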

[10] = target: T1, GABA-A receptor; alpha-1/beta-2/gamma-2 (Homo sapiens); assay: Agonist activity at human GABAA alpha-1-beta-2-gamma-2 mutant receptor expressed in Xenopus laevis assessed as increase in channel current at 10 uM by electrophysiology relative to control; assay type: functional; procedure, shortened: as §1

CCOC(=O)c1cncn1[C@H](C)c1ccc(C2(C(F)(F)F)N=N2)cc1
EC50 (Xenopus laevis): 17.1 µM
Imax [1]: 0.73%
inhibition [2]: 34%
IC50 [3]: 11.3 µM

CCOC(=O)c1cncn1[C@H](C)c1ccccc1
Activity [4]: Active
Activity [5]: inactive

CCOC(=O)c1cncn1C(C)c1ccc(C2(C(F)(F)F)N=N2)cc1 (stereo unspecified)
Activity (Homo sapiens): 1.3%
Activity [4]: inactive
Activity [6]: inactive
inhibition [7]: 1.7%
Activity [5]: inactive
IC50 [3]: 4.1 µM
Activity (Torpedo): Active

CCOC(=O)c1cncn1[C@@H](C)c1ccc(C2(C(F)(F)F)N=N2)cc1
EC50 (Xenopus laevis): 4.9 µM
fold change (FC) [8]: 2.2
Imax [1]: 0.9%
fold change (FC) [1]: 3
fold change (FC) [9]: 1.8
fold change (FC) [10]: 2.2
inhibition [2]: 29%
IC50 [3]: 4.7 µM
